Source: PubChem BioAssay
Rows were chosen to be rich in hits. Some 2% of all compounds tested hit in one or more screens of this group.
HIF act = HIF pathway transcriptional activators, primary screen, cell-based, U2OS HRE-luciferase, luminescence | hit rate 0.32% among 300,000 | U2OS HRE-luciferase reporter; normalized: DMSO 0%, desferrioxamine 100% | activation, % at 7.5 µM (by protocol);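 active means mean activation of at least 10% of the iron chelator positive control signal, with at least half of replicates also reaching 10%; inconclusive means mean and replicate majority disagree about reaching 10%; inactive means mean and most replicates under 10%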
ARNT-TACC3 inh = disruptors of ARNT/TACC3 protein interaction, primary screen, biochemical, AlphaScreen, single concentration. AlphaScreen His-ARNT PAS-B/GST-TACC3 binding, luminescence; TACC3 fragment carries E629A point mutation. inhibition, % at 9.99 µM. hit rate 0.66% among 390,000. Transforming acidic coiled-coil-containing protein 3 (Homo sapiens), Q9Y6A5;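 active means mean inhibition of replicates at least 50% and at least half of replicates each reaching 50%; inconclusive means half or more replicates reach 50% but mean below 50%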
T cruzi repl = inhibitors of intracellular T. cruzi growth, primary screen, luminescence, NIH3T3 host cells | inhibition, % (no concentration beside the values) | T. cruzi beta-gal in NIH3T3, 90 h | hit rate 1.4% among 300,000;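 active means mean inhibition across valid replicates above about 55%, limit read from the data; inconclusive means mean below that limit but half or more replicates reach it; inactive means mean below it, under half of replicates reach it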;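 further: signal also drops with host cell toxicity which is not excluded here; higher percent means less beta-gal luminescence so fewer parasites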
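Read-out: Parasite load inhibition, % | Test system: Mouse NIH/3T3 fibroblasts infected with β-gal-expressing T. cruzi Tulahuen C4 | Amount: 5,000 cells/well | Medium: DMEM, 2% fetal bovine serum | Signal: GalScreen β-gal luminescence, detergent lysis, 60 min | Timing: 3 h attach, ≥90 h co-culture | Also added: Tulahuen C4 trypomastigotes, 5000/well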
AI-2 QS modul = Vibrio harveyi AI-2 quorum sensing modulators, primary screen, JMH597 strain, luminescence/OD600 ratio | Vibrio harveyi JMH597 AI-2 luminescence/OD600 ratio, 9 h; stronger effect = lower value; strain lacks LuxN and CqsS sensors; 0 = neutral-control median | activity change, % at 7.5 µM | hit rate 0.4% among 300,000; in the data active means activity change below about -75%, passing the limit was not always enough; inconclusive means no clear call, values can overlap the other calls;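 further: luminescence divided by OD600 gain over 9 h not by final OD600 alone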
Large screens that a line does not name were inactive.

CC(=NNC(=O)c1ccncc1)c1ccccc1O	ARNT-TACC3 inh 61 (no result: HIF act, T cruzi repl, AI-2 QS modul)
COc1ccc(S(=O)(=O)Nc2cccc3c2O[C@H](CN(C)Cc2ccc(Oc4ccccc4)cc2)[C@H](C)CN([C@@H](C)CO)C3=O)cc1	none (no result: HIF act, T cruzi repl, AI-2 QS modul)
COc1ccc(NS(=O)(=O)c2cccc(C(=O)NC3CCN(Cc4ccccc4)CC3)c2)cc1	T cruzi repl 63
CC=Cc1ccc2n(c1=O)C[C@@H]1[C@@H](CO)[C@H](C(=O)NCCc3ccccc3)N(CCC)[C@H]21 (mixture of isomers)	none (no result: HIF act, T cruzi repl, AI-2 QS modul)
O=C(CC1CC1)Nc1ccc2c(c1)[C@H]1C[C@H](CC(=O)N3CCOCC3)O[C@H](CO)[C@H]1O2	none (no result: HIF act, T cruzi repl, AI-2 QS modul)
Cc1ccc(Nc2nc3c(c(=O)[nH]2)CCCC3)cc1	none
CCC(C(=O)OCC(=O)Nc1ccc(F)cc1)c1ccccc1 (centres undefined)	none (no result: HIF act, T cruzi repl, AI-2 QS modul)
CCOC(=O)/C(=N\Nc1ncnc2ccccc12)c1ccc(OC)cc1	none
Fc1ccc(C2c3[nH]c4ccccc4c3CCN2Cc2cccn2-c2ncccn2)cc1 (centres undefined)	T cruzi repl 70
CC(C)(C)c1ccc(C(=O)NNC(=S)NC(=O)c2cccnc2)cc1	AI-2 QS modul inconclusive (no result: ARNT-TACC3 inh)
C[C@H]1CN([C@@H](C)CO)C(=O)Cc2cc(NC(=O)C3CCCCC3)ccc2O[C@H]1CN(C)Cc1ccccc1	none (no result: HIF act, T cruzi repl, AI-2 QS modul)
C[C@H]1CCCCO[C@H](CN(C)C(=O)CCCN(C)C)[C@@H](C)CN([C@@H](C)CO)C(=O)c2cc(NC(=O)NC3CCCCC3)ccc2O1	none (no result: HIF act, T cruzi repl, AI-2 QS modul)
O=C(NCC[C@H]1CC[C@H](NS(=O)(=O)c2cccc(F)c2)[C@H](CO)O1)C1CC1	none (no result: HIF act, T cruzi repl, AI-2 QS modul)
CCOC(=O)c1c(NC(=O)c2c(-c3ccccc3)noc2C)sc(C)c1-c1ccccc1	T cruzi repl 63
CC(=O)NC(c1ccccc1)c1cc(Cl)c2cccnc2c1O (centres undefined)	T cruzi repl inconclusive
c1ccc(Cn2ncc3c(NCc4ccco4)ncnc32)cc1	none
C/C(O)=c1/c(=O)nc2cccc3c2=c1c1ccccc1c3=O	ARNT-TACC3 inh 46
Cc1cc(NC2CCCCC2)nc(NCc2ccccc2)n1	T cruzi repl 58
O=C(Nc1nc(-c2ccccn2)cs1)c1ccc2c(c1)OCCO2	ARNT-TACC3 inh 49.7
O=C(Oc1c(CN2CCOCC2)cc(Cl)c2cccnc12)c1ccccc1F	ARNT-TACC3 inh 66, T cruzi repl 74
Cc1noc(C)c1NC(=O)N(C)C[C@H]1Oc2ccc(NC(=O)c3ccncc3)cc2CC(=O)N([C@H](C)CO)C[C@H]1C	none (no result: HIF act, T cruzi repl, AI-2 QS modul)
COc1ccc(CN2C(=O)c3cccnc3C2=O)cc1S(=O)(=O)NCc1ccc(C)cc1	none
CCOc1ccc(OCC)c(NC(=O)CN2CCN(c3cc(C)ccc3C)CC2)c1	T cruzi repl 70
Cc1nn(-c2ccc([N+](=O)[O-])cc2)c2c1C(c1cccc(Br)c1)N1C(=N2)C(=O)Nc2ccccc21 (centres undefined)	T cruzi repl 82
C/C(=N\NC(=O)c1nnn(-c2nonc2N)c1CN(C)c1ccccc1)c1ccccn1	ARNT-TACC3 inh 48
Cc1ccc(Nc2nc(N)nc(CN3CCCCCC3)n2)cc1	ARNT-TACC3 inh 50.3
COCC(=O)Nc1ccc2c(c1)C(=O)N(C)C[C@@H](OC)[C@@H](C)CN(C(=O)CC1CC1)[C@H](C)CO2	none (no result: HIF act, T cruzi repl, AI-2 QS modul)
Cn1c(SCc2ccccc2)nnc1-c1ccc(O)cc1	ARNT-TACC3 inh active
COc1cccc(CNC(=O)CN2CCC(c3nc4ccc(C)cc4[nH]3)CC2)c1	T cruzi repl 55
Cc1oc2c(c1C(=O)c1ccccc1)C(=O)C(=O)c1ccccc1-2	none
C[C@@H]1CN([C@@H](C)CO)S(=O)(=O)c2ccc(C#CC3(O)CCCC3)cc2O[C@H]1CN(C)C(=O)c1ccccc1	none (no result: HIF act, T cruzi repl, AI-2 QS modul)
COc1cc2c(-c3ccccc3)c(C)oc2cc1/C=N/NC(N)=S	T cruzi repl 89
O=c1c2cc(N3CCOCC3)ccc2[nH]c(=S)n1Cc1ccc(Cl)cc1	none
O=C(Cn1c2[n+](c3ccc(C(F)(F)F)cc31)CCCCC2)c1cccc([N+](=O)[O-])c1	none (no result: ARNT-TACC3 inh)
C[C@H]1CN([C@@H](C)CO)C(=O)Cc2cc(NS(C)(=O)=O)ccc2O[C@@H]1CN(C)S(=O)(=O)c1ccccc1	none (no result: HIF act, T cruzi repl, AI-2 QS modul)
COCC(C)n1c(SCc2ccc(OC)c(F)c2)nc2ccccc2c1=O (centres undefined)	T cruzi repl 59
Cc1ccc2[nH]c(=O)c(C(c3nnnn3C(C)(C)C)N(Cc3ccco3)CC3CCCO3)cc2c1 (centres undefined)	T cruzi repl 60
Cc1ccc2c(c1)N(C)/C(=C/c1cccc[n+]1C)S2	T cruzi repl 76
O=C(NNc1nc2cc3c(cc2s1)OCO3)c1cccc(F)c1	AI-2 QS modul -88
COc1cccc(CNS(=O)(=O)c2cc(CN3C(=O)c4cccnc4C3=O)ccc2OC)c1	ARNT-TACC3 inh 50
Cc1ccc(Cl)cc1N1CCN(C(=O)c2ccc(CN3CCOCC3)cc2)CC1	T cruzi repl 56
C[C@@H]1CN([C@@H](C)CO)C(=O)Cc2cc(NC(=O)Nc3ccc(C(F)(F)F)cc3)ccc2O[C@@H]1CN(C)C(=O)Nc1ccc2c(c1)OCO2	none (no result: HIF act, T cruzi repl, AI-2 QS modul)
CC1(C)Oc2cc(N)c([N+](=O)[O-])cc2O1	none
CCN(CC)S(=O)(=O)c1ccc2oc(SCC(=O)Nc3cc(C)on3)nc2c1	T cruzi repl 60
O=C(CCl)N1c2ccccc2CCc2ccccc21	T cruzi repl 71
CC(C)C(=O)NC(c1ccc(Cl)cc1Cl)c1ccc2cccnc2c1O (centres undefined)	HIF act 80
CCN(CC)S(=O)(=O)c1ccc(N/N=C(\C)c2ccc(OC)cc2O)nc1	HIF act 9.6
C[C@@H]1CCCCO[C@@H](CN(C)S(=O)(=O)c2ccc(F)cc2)[C@@H](C)CN([C@H](C)CO)C(=O)c2cc(NC(=O)Nc3ccccc3)ccc2O1	none (no result: HIF act, T cruzi repl, AI-2 QS modul)
CN(C)S(=O)(=O)c1ccc(C(=O)OCC2CC2(Cl)Cl)cc1 (centres undefined)	AI-2 QS modul -77 (no result: ARNT-TACC3 inh)
COc1ccc(C#Cc2cnc3c(c2)C(=O)N([C@H](C)CO)C[C@@H](C)[C@H](CN(C)C(C)=O)O3)cc1	none (no result: HIF act, T cruzi repl, AI-2 QS modul)
COc1ccccc1/C=N/NC(=O)c1cccc(NC(=O)c2ccccc2C)c1	none (no result: ARNT-TACC3 inh)
CO[C@@H]1CN(C)C(=O)c2cc(NC(=O)Nc3cc(F)ccc3F)ccc2OC[C@H](C)N(C(=O)c2cnccn2)C[C@H]1C	none (no result: HIF act, T cruzi repl, AI-2 QS modul)
C=CCn1c(C2CC2)n[nH]c1=S	none
COc1cc(NS(=O)(=O)c2ccc(Nc3nc(-c4ccccn4)cs3)cc2)nc(OC)n1	ARNT-TACC3 inh 56
COc1cccc(C(=O)N2CCC(C(=O)N3CCN(C)CC3)CC2)c1	none
CCOc1ccccc1N=C1SC(CC(=O)Nc2ccc(OC)cc2OC)C(=O)N1CCC1=CCCCC1 (centres undefined)	T cruzi repl 58
O=C(CCS(=O)(=O)c1ccccc1)N(CCCN1CCOCC1)c1nc2ccc(F)cc2s1	T cruzi repl 63
C=C(C)COc1ccc(-c2ncncc2-c2ccccc2OC)c(O)c1	T cruzi repl 66
O=C(N[C@@H]1CC[C@@H](CCNS(=O)(=O)c2cccc(Cl)c2)O[C@@H]1CO)c1ccc(F)cc1	none (no result: HIF act, T cruzi repl, AI-2 QS modul)
Cc1ccc(Nc2nc(-c3ccncc3)cs2)cc1	T cruzi repl 70
